In ChEMBL document CHEMBL3421560, “Search for factors affecting antibacterial activity and toxicity of 1,2,4-triazole-ciprofloxacin hybrids” (Eur J Med Chem, 2015):
Converted amounts (≈) assume the structure as drawn.

Columns and labels:
[1] = Inhibition of Escherichia coli DNA topoisomerase 4 using kDNA as substrate after 1 hr by agarose gel electrophoresis
How it was run: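 E. coli topoisomerase IV decatenation kit: kDNA (0.5 µg) with 1 U enzyme in supplied buffer plus varying compound levels, 37 °C for 1 h. Stopped as for the gyrase assay, then 1% agarose in TAE, 1.5 h at 80 V, ethidium bromide. IC50 = concentration blocking 50% conversion to decatenated minicircles, by gel densitometry.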

DNA gyrase = DNA gyrase (Escherichia coli, UniProt P0AES4+P0AES6); assay: Inhibition of Escherichia coli DNA gyrase after 1 hr by agarose gel electrophoresis; format: protein-complex assay
Staphylococcus aureus [2] = assay: Ratio of vancomycin MIC to compound MIC for Staphylococcus aureus Microbank 14001; format: functional
Staphylococcus aureus [3] = assay: Ratio of MBC for Staphylococcus aureus Microbank 14001 to MIC for Staphylococcus aureus Microbank 14001; format: functional
How it was run: (§1)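 MBC taken as lowest concentration giving >99.9% CFU reduction of the initial inoculum; value is MBC divided by MIC for the same strain.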

Staphylococcus aureus [4] = assay: Antimicrobial activity against methicillin-susceptible Staphylococcus aureus ATCC 25923 after 18 hrs by broth microdilution method; format: functional; settings: ATCC 25923, 18 h
Staphylococcus aureus [5] = assay: Ratio of MBC for methicillin-susceptible Staphylococcus aureus ATCC 25923 to MIC for methicillin-susceptible Staphylococcus aureus ATCC 25923; format: functional; how it was run: as §1
Proteus mirabilis = assay: Antimicrobial activity against Proteus mirabilis ATCC 12453 after 18 hrs by broth microdilution method; format: functional; settings: ATCC 12453, 18 h
Pseudomonas aeruginosa [6] = assay: Antimicrobial activity against Pseudomonas aeruginosa ATCC 9027 after 18 hrs by broth microdilution method; format: functional; settings: ATCC 9027, 18 h
[7] = test system: Staphylococcus epidermidis; assay: Antimicrobial activity against Staphylococcus epidermidis ATCC 12228 after 18 hrs by broth microdilution method; format: functional; settings: ATCC 12228, 18 h
Micrococcus luteus = assay: Antimicrobial activity against Micrococcus luteus ATCC 10240 after 18 hrs by broth microdilution method; format: functional; settings: ATCC 10240, 18 h
Staphylococcus aureus [8] = assay: Antimicrobial activity against Staphylococcus aureus Microbank 14001 after 18 hrs by broth microdilution method; format: functional; settings: Microbank 14001, 18 h
Escherichia coli = assay: Antimicrobial activity against Escherichia coli ATCC 25922 after 18 hrs by broth microdilution method; format: functional; settings: ATCC 25922, 18 h
Bacillus subtilis = assay: Antimicrobial activity against Bacillus subtilis […] after 18 hrs by broth microdilution method; format: functional
Staphylococcus aureus [9] = assay: Ratio of MBC for methicillin-susceptible Staphylococcus aureus ATCC 6538 to MIC for methicillin-susceptible Staphylococcus aureus ATCC 6538; format: functional; how it was run: as §1
Klebsiella pneumoniae = assay: Antimicrobial activity against Klebsiella pneumoniae ATCC 13883 after 18 hrs by broth microdilution method; format: functional; settings: ATCC 13883, 18 h
Staphylococcus aureus [10] = assay: Antimicrobial activity against methicillin-susceptible Staphylococcus aureus ATCC 6538 after 18 hrs by broth microdilution method; format: functional; settings: ATCC 6538, 18 h
Bacillus cereus = assay: Antimicrobial activity against Bacillus cereus ATCC 10876 after 18 hrs by broth microdilution method; format: functional; settings: ATCC 10876, 18 h
Staphylococcus aureus [11] = assay: Ratio of ciprofloxacin MIC to compound MIC for methicillin-susceptible Staphylococcus aureus ATCC 6538; format: functional
Pseudomonas aeruginosa [12] = assay: Ratio of ciprofloxacin MIC to compound MIC for Pseudomonas aeruginosa ATCC 9027; format: functional
HEK293 = assay: Cytotoxicity against HEK293 cells after 72 hrs by MTT assay; format: cell-based; settings: Homo sapiens, HEK293, 48 h; in the assay text read “48 hrs” for “72 hrs”
How it was run: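 HEK-293 (ATCC CRL-1573) in MEM with 10% FBS plus penicillin/streptomycin, seeded 3 x 10^5 cells/well, 24 h at 37 °C, 5% CO2. Treated with compounds diluted from 50 mg/mL DMSO stock into medium with 2% FBS for 48 h. Viability by MTT formazan readout; EC50 relative to control cells, mean ± SD of three independent experiments.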

Staphylococcus aureus [13] = assay: Ratio of ciprofloxacin MIC to compound MIC for methicillin-susceptible Staphylococcus aureus ATCC 25923; format: functional

| Compound | IC50 [1] | IC50 (DNA gyrase) | Ratio (Staphylococcus aureus [3]) | MIC (Staphylococcus aureus [4]) | Ratio (Staphylococcus aureus [5]) | MIC (Proteus mirabilis) | MIC (Pseudomonas aeruginosa [6]) | MIC [7] | MIC (Micrococcus luteus) | MIC (Staphylococcus aureus [8]) | MIC (Escherichia coli) | MIC (Bacillus subtilis) | Ratio (Staphylococcus aureus [9]) | MIC (Klebsiella pneumoniae) | MIC (Staphylococcus aureus [10]) | MIC (Bacillus cereus) | Ratio (Staphylococcus aureus [11]) | EC50 (HEK293) | also measured |
| --- | --- | --- | --- | --- | --- | --- | --- | --- | --- | --- | --- | --- | --- | --- | --- | --- | --- | --- | --- |
| O=C(O)c1cn(C2CC2)c2cc(N3CCN(Cn4nc(-c5cccc(O)c5)n(-c5cccc(I)c5)c4=S)CC3)c(F)cc2c1=O | 78.1 µM | 9.78 µM | – | – | – | – | – | – | – | – | – | – | – | – | – | – | – | – | – |
| O=C(O)c1cn(C2CC2)c2cc(N3CCN(Cn4nc(-c5cccc(O)c5)n(-c5cc(Cl)cc(Cl)c5)c4=S)CC3)c(F)cc2c1=O | 78.7 µM | 6.05 µM | – | – | – | – | – | – | – | – | – | – | – | – | – | – | – | – | – |
| CCCc1nn(CN2CCN(c3cc4c(cc3F)c(=O)c(C(=O)O)cn4C3CC3)CC2)c(=S)n1-c1cccc(I)c1 | 155 µM | 6.28 µM | – | – | – | – | – | – | – | – | – | – | – | – | – | – | – | – | – |
| O=C(O)c1cn(C2CC2)c2cc(N3CCN(Cn4nc(-c5ccccc5O)n(Cc5ccc(F)cc5)c4=S)CC3)c(F)cc2c1=O | – | – | <=4 | 0.76 µM (≈ 0.49 µg/mL) | <=4 | 0.023 µM (≈ 0.0148 µg/mL) | 0.046 µM (≈ 0.0297 µg/mL) | 0.046 µM (≈ 0.0297 µg/mL) | 0.76 µM (≈ 0.49 µg/mL) | 0.046 µM (≈ 0.0297 µg/mL) | 0.011 µM (≈ 0.00709 µg/mL) | 0.011 µM (≈ 0.00709 µg/mL) | <=4 | 0.093 µM (≈ 0.06 µg/mL) | 0.19 µM (≈ 0.122 µg/mL) | 0.093 µM (≈ 0.06 µg/mL) | – | – | Ratio (Staphylococcus aureus [2]): 15 |
| COc1ccc(Cn2c(-c3ccccc3O)nn(CN3CCN(c4cc5c(cc4F)c(=O)c(C(=O)O)cn5C4CC4)CC3)c2=S)cc1 | – | – | <=4 | 0.36 µM (≈ 0.236 µg/mL) | <=4 | 0.023 µM (≈ 0.0151 µg/mL) | 0.023 µM (≈ 0.0151 µg/mL) | 0.046 µM (≈ 0.0302 µg/mL) | 1.49 µM (≈ 0.979 µg/mL) | 0.091 µM (≈ 0.0598 µg/mL) | 0.011 µM (≈ 0.00722 µg/mL) | 0.011 µM (≈ 0.00722 µg/mL) | <=4 | 0.023 µM (≈ 0.0151 µg/mL) | 0.091 µM (≈ 0.0598 µg/mL) | 0.091 µM (≈ 0.0598 µg/mL) | 8 | 78.7 µM | Ratio (Pseudomonas aeruginosa [12]): 31 |
| O=C(O)c1cn(C2CC2)c2cc(N3CCN(Cn4nc(-c5cccc(O)c5)n(Cc5ccc(F)cc5)c4=S)CC3)c(F)cc2c1=O | – | – | <=4 | 0.37 µM (≈ 0.239 µg/mL) | <=4 | 0.006 µM (≈ 0.00387 µg/mL) | 0.093 µM (≈ 0.06 µg/mL) | 0.19 µM (≈ 0.122 µg/mL) | 0.76 µM (≈ 0.49 µg/mL) | 0.37 µM (≈ 0.239 µg/mL) | 0.006 µM (≈ 0.00387 µg/mL) | 0.023 µM (≈ 0.0148 µg/mL) | <=4 | 0.046 µM (≈ 0.0297 µg/mL) | 0.093 µM (≈ 0.06 µg/mL) | 0.093 µM (≈ 0.06 µg/mL) | 8 | 69.5 µM | – |
| COc1ccc(Cn2c(-c3cccc(O)c3)nn(CN3CCN(c4cc5c(cc4F)c(=O)c(C(=O)O)cn5C4CC4)CC3)c2=S)cc1 | – | – | <=4 | 0.18 µM (≈ 0.118 µg/mL) | <=4 | 0.023 µM (≈ 0.0151 µg/mL) | 0.18 µM (≈ 0.118 µg/mL) | 0.091 µM (≈ 0.0598 µg/mL) | 1.49 µM (≈ 0.979 µg/mL) | 0.046 µM (≈ 0.0302 µg/mL) | 0.011 µM (≈ 0.00722 µg/mL) | 0.091 µM (≈ 0.0598 µg/mL) | <=4 | 0.091 µM (≈ 0.0598 µg/mL) | 0.091 µM (≈ 0.0598 µg/mL) | 0.18 µM (≈ 0.118 µg/mL) | 8 | 62.9 µM | Ratio (Staphylococcus aureus [2]): 15; Ratio (Staphylococcus aureus [13]): 16 |
| O=C(O)c1cn(C2CC2)c2cc(N3CCN(Cn4nc(-c5ccc(O)cc5)n(-c5ccc(F)cc5)c4=S)CC3)c(F)cc2c1=O | – | – | <=4 | 0.19 µM (≈ 0.12 µg/mL) | <=4 | 0.048 µM (≈ 0.0303 µg/mL) | 0.38 µM (≈ 0.24 µg/mL) | 0.095 µM (≈ 0.0599 µg/mL) | 1.55 µM (≈ 0.978 µg/mL) | 0.19 µM (≈ 0.12 µg/mL) | 0.024 µM (≈ 0.0151 µg/mL) | 0.048 µM (≈ 0.0303 µg/mL) | <=4 | 0.19 µM (≈ 0.12 µg/mL) | 0.19 µM (≈ 0.12 µg/mL) | 0.095 µM (≈ 0.0599 µg/mL) | – | 106 µM | Ratio (Staphylococcus aureus [13]): 16 |
| COc1ccc(-n2c(-c3ccc(O)cc3)nn(CN3CCN(c4cc5c(cc4F)c(=O)c(C(=O)O)cn5C4CC4)CC3)c2=S)cc1 | – | – | <=4 | 0.76 µM (≈ 0.488 µg/mL) | <=4 | 0.023 µM (≈ 0.0148 µg/mL) | 0.023 µM (≈ 0.0148 µg/mL) | 0.37 µM (≈ 0.238 µg/mL) | 1.52 µM (≈ 0.977 µg/mL) | 0.093 µM (≈ 0.0598 µg/mL) | 0.012 µM (≈ 0.00771 µg/mL) | 0.023 µM (≈ 0.0148 µg/mL) | <=4 | 0.093 µM (≈ 0.0598 µg/mL) | 0.19 µM (≈ 0.122 µg/mL) | 0.19 µM (≈ 0.122 µg/mL) | – | 105 µM | Ratio (Pseudomonas aeruginosa [12]): 31 |
| O=C(O)c1cn(C2CC2)c2cc(N3CCNCC3)c(F)cc2c1=O [CIPROFLOXACIN] | 80 µM | – | – | 2.96 µM (≈ 0.981 µg/mL) | – | 0.045 µM (≈ 0.0149 µg/mL) | 0.72 µM (≈ 0.239 µg/mL) | 1.48 µM (≈ 0.49 µg/mL) | 5.88 µM (≈ 1.95 µg/mL) | – | 0.024 µM (≈ 0.00795 µg/mL) | 0.09 µM (≈ 0.0298 µg/mL) | – | 0.36 µM (≈ 0.119 µg/mL) | 0.72 µM (≈ 0.239 µg/mL) | 0.36 µM (≈ 0.119 µg/mL) | – | – | – |
